Measured values pooled from the literature.
Each line is one published result; the experiments were not run side by side.
Target: Rho-associated protein kinase 2 (ROCK2, Homo sapiens, UniProt O75116)

effect on | action | technique | concentration | measurement | value | Compound
enzyme activity | inhibitor | – | 1 µM | inhibition | 0% | C=CC(=O)N1CCC[C@@H](n2nc(-c3ccc(Oc4ccccc4)cc3)c3c(N)ncnc32)C1
binding | – | competition with immobilised ligand | 0.5 µM | remaining binding | 100% | CCCCC(=O)Nc1ccc(-c2ccc3ncn(CCC)c(=O)c3c2)cn1
enzyme activity | inhibitor | – | 0.1 µM | inhibition | 14.6% | Cc1cc(O)c(-c2ccc([C@@H](C)CN(C)C)cc2)c2c1[nH]c(=O)c1sccc12
enzyme activity | inhibitor | – | 1 µM | inhibition | 29% | CC#CC(=O)N1CCC[C@H]1c1nc(-c2ccc(C(=O)Nc3ccccn3)cc2)c2c(N)nccn12
cell-free assay | – | – | 1 µM | remaining signal | 49% | C#Cc1cnc(Nc2ccnc(CO)c2)nc1Nc1ccccc1S(C)(=O)=NC#N (stereo not drawn)
binding | – | – | 1 µM | remaining binding | 1.5% | CN1CCN(C(=O)c2ccc(NC(=O)Nc3ccc(N(C)c4ccnc(Nc5ccc(CS(C)(=O)=O)cc5)n4)cc3)cc2)CC1
cell-free assay | – | competition with immobilised ligand | 25 µM | remaining binding | 63% | N#Cc1ccc(NC(=O)Nc2ccccc2)cc1
cell-free assay | – | – | 1 µM | remaining signal | 95% | C[C@H]1CC[C@H](n2c3cnccc3c3cnc(Nc4ccc5c(n4)CCN(C(=O)CO)C5)nc32)CC1
enzyme activity | inhibitor | – | 0.2 µM | inhibition | 5.91% | C#Cc1cc(-c2cc(Nc3nc(N[C@@H](C)c4ccc(F)cn4)ncc3Cl)n[nH]2)ccc1C=O
